Experimental data from ChEMBL document CHEMBL5252535, “Design of nucleotide-mimetic and non-nucleotide inhibitors of the translation initiation factor eIF4E: Synthesis, structural and functional characterisation” (Eur J Med Chem, 2016).
Calls of active or inactive are those of the source. The rule behind the calls is not given here.

Tests used:
[1] = tested on: HeLa; experiment: Inhibition of protein synthesis in methionine-starved human HeLa cells incubated for 24 hrs by scintillation counting based 35S-Met incorporation assay; assay type: functional, cell-based
In short: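 HeLa cells seeded at 6 × 10^4 per well, grown 24 h to 70% confluency, treated 24 h; Met-starved 30 min in Met-free DMEM with fresh compound, then pulsed 30 min with 35S-Met. Cells washed, lysed, protein TCA-precipitated and scintillation counted; puromycin positive control; three independent occasions; IC50 derived.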

[2] = tested on: MCF7; experiment: Inhibition of protein synthesis in methionine-starved human MCF7 cells incubated for 24 hrs by scintillation counting based 35S-Met incorporation assay; assay type: functional, cell-based
[3] = tested on: HeLa; experiment: Inhibition of cap dependent translation in human HeLa cells assessed as increase in sub-polysomal material at 50 to 100 uM incubated for 2 hrs by UV absorbance recording based assay; assay type: functional, cell-based; settings: dose 50-100 µM
In short: (§1)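 HeLa cells seeded in 15-cm dishes, grown 24 h to 70% confluency, treated 2 h; cycloheximide (0.1 mg/mL) added, cells harvested on ice and lysed (300 mM NaCl, 15 mM MgCl2, 15 mM Tris pH 7.5, heparin, cycloheximide, 0.1% Triton X-100). Lysates run on 10–60% sucrose gradients, 38,000 rpm 2 h; 1 mL fractions with continuous UV absorbance; polysome vs subpolysome areas compared; puromycin positive control.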

[4] = tested on: Reticulocyte; experiment: Inhibition of cap dependent translation of renilla luciferase mRNA in pRHCVF RNA primed rabbit reticulocyte lysate at 25 to 100 uM incubated for 90 mins by […]; assay type: functional, subcellular; settings: Oryctolagus cuniculus, dose 25-100 µM
In short: (§2)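 Rabbit reticulocyte lysate primed with 20 ng capped pRHCVF RNA (20 μL), 30 °C for 90 min, then on ice. Renilla (cap-dependent) and firefly (HCV IRES) luciferase read; final DMSO ≤1%; inhibition relative to 1% DMSO control set at 100%; m7GTP positive control. Three independent experiments, Student's t-test, S.D.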

[5] = tested on: Reticulocyte; experiment: Inhibition of HCV-IRES mediated cap-independent translation of firefly luciferase mRNA in rabbit reticulocyte lysate at 25 to 100 uM incubated for 90 mins by […]; assay type: functional, subcellular; settings: Oryctolagus cuniculus, dose 25-100 µM; in short: as §2
[6] = tested on: HeLa; experiment: Downregulation of cMyc protein level in human HeLa cells at 50 to 100 uM incubated for 2 hrs by Western blot analysis; assay type: functional, cell-based; settings: dose 50-100 µM
In short: (§3)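 HeLa cells treated 2 h; lysates probed by western blotting for c-myc and cyclin D1, actin as loading control.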

[7] = target: T1, Eukaryotic translation initiation factor 4E (Homo sapiens, UniProt P06730); experiment: Inhibition of m7GDP fluorescent probe binding to recombinant eIF4E (unknown origin) assessed as dissociation constant by fluorescence polarization assay
[8] = tested on: HeLa; experiment: Inhibition of cap dependent translation in human HeLa cells assessed as decrease in amount of RNA incorporated in polysomes at 25 uM incubated for 2 hrs by UV absorbance recording based assay; assay type: functional, cell-based; in short: as §1
[9] = tested on: HeLa; experiment: Downregulation of cyclin D1 protein level in human HeLa cells at 50 to 100 uM incubated for 2 hrs by Western blot analysis; assay type: functional, cell-based; settings: dose 50-100 µM; in short: as §3
[10] = tested on: Reticulocyte; experiment: Inhibition of cap dependent translation of renilla luciferase mRNA in pRHCVF RNA primed rabbit reticulocyte lysate at 100 uM incubated for 90 mins by […]; assay type: functional, subcellular; settings: Oryctolagus cuniculus; in short: as §2
[11] = tested on: Reticulocyte; experiment: Inhibition of HCV-IRES mediated cap-independent translation of firefly luciferase mRNA in rabbit reticulocyte lysate at 100 uM incubated for 90 mins by […]; assay type: functional, subcellular; settings: Oryctolagus cuniculus; in short: as §2
[12] = target: T1, Eukaryotic translation initiation factor 4E; experiment: Inhibition of P32-[alpha-GTP] cap radiolabelled RNA binding to recombinant eIF4E (unknown origin) assessed as decrease in cross linked RNA-eIF4E complex formation preincubated with UV radiation for 30 mins followed by RNase addition and measured after 30 mins by SDS-PAGE based autoradiographic analysis

T1 sequence (P06730 whole entry): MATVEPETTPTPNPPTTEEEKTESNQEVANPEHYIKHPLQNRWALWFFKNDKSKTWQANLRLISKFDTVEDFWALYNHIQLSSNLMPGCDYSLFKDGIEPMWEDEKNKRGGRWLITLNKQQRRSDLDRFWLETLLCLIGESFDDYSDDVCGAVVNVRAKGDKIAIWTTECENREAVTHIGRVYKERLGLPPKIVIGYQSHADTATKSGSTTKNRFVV

| SMILES | inhibition [4] | inhibition [5] | Kd [7] [µM] | inhibition [10] | inhibition [11] | IC50 [12] [µM] | inhibition [1] | inhibition [2] | inhibition [3] | Activity [6] | inhibition [8] | Activity [9] |
| --- | --- | --- | --- | --- | --- | --- | --- | --- | --- | --- | --- | --- |
| C[n+]1cn([C@@H]2O[C@H](COP(=O)(O)O)[C@@H](O)[C@H]2O)c2nc(N)[nH]c(=O)c21 | – | – | – | – | – | – | inactive | inactive | – | – | – | – |
| C[n+]1cn([C@@H]2O[C@H](COP(=O)(O)OP(=O)(O)OP(=O)(O)O)[C@@H](O)[C@H]2O)c2nc(N)[nH]c(=O)c21 | – | – | – | – | – | – | inactive | inactive | – | – | – | – |
| Nc1nc2c(c(=O)[nH]1)[n+](Cc1ccccc1)cn2[C@@H]1O[C@H](CNS(=O)(=O)C(F)(F)F)[C@@H](O)[C@H]1O | – | – | 56.5 | Active | inactive | 12.6 | inactive | inactive | – | – | – | – |

Now from value to molecule, other results behind:

| inhibition [4] | inhibition [5] | Kd [7] [µM] | inhibition [10] | inhibition [11] | IC50 [12] [µM] | SMILES | inhibition [1] | inhibition [2] | inhibition [3] | Activity [6] | inhibition [8] | Activity [9] |
| --- | --- | --- | --- | --- | --- | --- | --- | --- | --- | --- | --- | --- |
| Active | inactive | 57.8 | – | – | – | CC(C)CNC(=S)N(Cc1ccccc1)Cc1cc2cc3c(cc2[nH]c1=O)OCO3 | – | – | Active | Active | Active | Active |
| – | – | – | Active | inactive | – | C[n+]1cn([C@@H]2O[C@H](CNS(=O)(=O)c3ccc(C(=O)O)cc3)[C@@H](O)[C@H]2O)c2nc(N)[nH]c(=O)c21 | inactive | inactive | – | – | – | – |
